The source of these data is article PMC10072273 (International Journal of Nanomedicine, 2023).

The test system of test [1] is calcium levels in RAJI cells. The test can be described thus: Calcium assay. The class given is cell-based, human. Conditions: 24 h, HDGF 347 and 174 µM, ibrutinib 30 and 15 µM. The procedure, abridged:
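RAJI cells seeded at 40,000/well and held 24 h at 37°C. Medium was replaced with test nanomaterial (347, 174 µM) or reference BTK inhibitor (30, 15 µM) for 24 h. Cells were washed in cold PBS, loaded with Fluo-4 AM (5 µM, 30 min, 37°C), washed, and resuspended in serum-free, phenol-red-free DMEM. Fluorescence read at ex 485/em 520 nm. ≥3 experiments, mean ± SD, ANOVA with Dunnett's test vs untreated.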

The subject of a further test is c-Myc. The test can be described thus: Immunoblotting in RAJI cells after anti-IgM stimulation. As to conditions: 20 µM ibrutinib, 24 h. The class given is cell-based, human. The gist of the method: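 RAJI cells seeded at 500,000 per dish. Next day they were stimulated with anti-human IgM (12 µg/mL, 10 min), then the medium was replaced with test nanomaterial (347, 174 µM) or reference inhibitor (20 µM) for 24 h. Lysed on ice in RIPA with protease/phosphatase inhibitors and EDTA, then BCA-normalised SDS-PAGE onto nitrocellulose. Primary antibodies 1:1000 overnight at 4°C, loading controls 1:2000, HRP secondary, chemiluminescence, densitometry. 4–5 experiments.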
On the technique in general: A western blot detects proteins with antibodies after separation by electrophoresis.

For a further test, the system named is TLR8. The test can be described thus: mRNA expression. As to conditions: RAJI cells, 24 h. Type of test: cell-based, human. The procedure, abridged:
(§1)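 RAJI cells treated 24 h with test nanomaterial (347, 174, 84 µM) or reference BTK inhibitor (30, 15 µM). Total RNA extracted with TRIzol and 1 µg reverse-transcribed. qPCR run as 95°C 60 s, then 40 cycles of 95°C 15 s, primer-specific annealing 30 s, 72°C 30 s, with melt-curve check. Expression by 2−ΔΔCT vs HPRT1. ≥4 experiments, mean ± SD, ANOVA with Dunnett's test vs untreated.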

In the next test the test system is p62. The test can be described thus: mRNA expression. Type of test: cell-based, human. Conditions: RAJI cells, ibrutinib 15 µM, 24 h. The gist of the method:
as §1

The subject of a further test is K562 cells. The test can be described thus: Cytotoxicity. Type of test: cell-based. Conditions: Homo sapiens, K562, 72 h, read-out: Antiproliferative activity IC50, K562 cells. The procedure, abridged:
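K562 cells were grown in RPMI-1640 with 10% heat-inactivated FBS and penicillin/streptomycin at 37°C, 5% CO2. Seeded at 8,000 cells/well, rested 24 h, then exposed 72 h to a concentration series. MTS reagent was added in phenol-red-free DMEM for 1 h at 37°C and absorbance read at 490 nm. Response was taken relative to control and IC50 fitted. Triplicates per experiment, 3–4 experiments.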

For the next test, the system named is BTK. The test can be described thus: mRNA expression. The class given is cell-based, human. Conditions: RAJI cells, ibrutinib, 24 h. The gist of the method:
as §1

The test system of the next test is ARID3A. The test can be described thus: mRNA expression. The class given is cell-based, human. Conditions: RAJI cells, 30 µM ibrutinib, 24 h. The gist of the method:
as §1

A further test deals with NFAT. The test can be described thus: mRNA expression. Conditions: RAJI cells, 24 h. The class given is cell-based, human. The procedure, abridged: as §1

Regarding `C=CC(=O)N1CCC[C@@H](n2nc(-c3ccc(Oc4ccccc4)cc3)c3c(N)ncnc32)C1` [ibrutinib], in test [1], the Cellular calcium levels result is “drop dramatically”. In the test with c-Myc, the c-Myc protein expression entry is given as “slight downregulation”. Besides, in the test with TLR8, the “Expression of TLR8” value is given as “significant decrease”. For the same molecule, the “Expression of p62” value in the test on p62 was “almost three-fold increase”. For the same molecule, the IC50 in the test with K562 cells was 0.85 µM. Moreover, in the test with BTK, the BTK gene expression result is given as “increased”. In the test on ARID3A, the “Expression of ARID3A” value is recorded as “almost two-fold downregulation”. In addition, the “Expression of NFAT” value in the test with NFAT was “significant decrease”.

The term IC50 denotes the concentration that gives 50% inhibition.
